ChEMBL document CHEMBL4364260, “Discovery of Ziresovir as a Potent, Selective, and Orally Bioavailable Respiratory Syncytial Virus Fusion Protein Inhibitor” (J Med Chem, 2019)
Calls of active or inactive are those of the source. The rule behind the calls is not given here.

Legend:
[1] = Half-life in CD-1 mouse lung at 10 mg/kg/day, po administered via gavage and measured up to 24 hrs by LC/MS/MS analysis; format: ADME, organism-based
[2] = Cmax in CD-1 mouse lung at 10 mg/kg/day, po administered via gavage and measured up to 24 hrs by LC/MS/MS analysis; format: ADME, organism-based; design: dose 10 mg/kg/day, route oral
[3] = Volume of distribution at steady state in Beagle dog at 1 mg/kg, iv or 10 mg/kg, po; format: ADME, organism-based, Canis lupus familiaris; settings: in vivo, read-out: Vdss
Summary of the method: (§1)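 Beagle dog single-dose PK at 1 mg/kg iv and 10 mg/kg po, dosed as a solution in 12.5% captisol in water. Plasma clearance, Vss, iv T1/2, AUC and F were reported.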

[4] = Half-life in CD-1 mouse at 5 mg/kg, iv; format: ADME, organism-based; settings: in vivo
Summary of the method: (§2)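 Single-dose PK in CD-1 mice: 5 mg/kg iv, 50 mg/kg po. Dosed as a solution in 5% DMSO, 40% PEG400, 55% of 0.9% NaCl. Plasma CL, Vss, iv T1/2, AUC and F were derived.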

[5] = Clearance in Sprague-Dawley rat at 2 mg/kg, iv or 10 mg/kg, po; format: ADME, organism-based; settings: in vivo
Summary of the method: (§3)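 Rat single-dose PK: 2 mg/kg iv and 10 mg/kg po. Compound was given as a solution in 5% DMSO/40% PEG400/55% of 0.9% saline. Plasma CL, Vss, iv half-life, AUC and oral bioavailability were reported.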

[6] = Oral bioavailability in CD-1 mouse at 50 mg/kg; format: ADME, organism-based; settings: in vivo; summary of the method: as §2
[7] = tested on: Human parainfluenza virus 2; experiment: Antiviral activity against Human parainfluenza virus 2 infected in human Hep2 cells assessed as reduction in virus induced cytopathic effect after 5 days by CCK-8 assay; format: functional, organism-based; settings: Human orthorubulavirus 2
[8] = Half-life in Wistar-Han rat at 2 mg/kg, iv administered as single dose and measured up to 24 hrs by LC/MS/MS analysis; format: ADME, organism-based; settings: in vivo
Summary of the method: (§4)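 Male Wistar-Han rats, single dose, 2 mg/kg iv and 10 mg/kg po, run by standard procedures.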

[9] = Volume of distribution at steady state in CD-1 mouse at 5 mg/kg, iv or 50 mg/kg, po; format: ADME, organism-based; settings: in vivo, read-out: Vdss; summary of the method: as §2
[10] = Half-life in cynomolgus monkey at 2 mg/kg, iv; format: ADME, organism-based, Macaca fascicularis; settings: in vivo
Summary of the method: (§5)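 Cynomolgus monkeys got single doses of 2 mg/kg iv and 10 mg/kg po as a solution in 12.5% captisol in water. Plasma CL, Vss, iv T1/2, AUC and oral F were derived.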

[11] = tested on: Fusion glycoprotein F0 (Human respiratory syncytial virus A (strain A2)), P03420 [D489A]; experiment: Inhibition of Human respiratory syncytial virus Fusion protein D489A mutant expressed in Hep2 cells as reduction in virus induced cytopathic effect by CCK-8 assay; format: cell-based
Summary of the method: (§6)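 HEp-2 cells were seeded at 6000/well and infected with plaque-purified RSV carrying the F-protein mutation (D486N or D489A) at MOI 0.04, with serially diluted compound. Viability was read by CCK-8 absorbance at 450 nm/650 nm, and EC50/EC90 were derived from protection against virus-induced cytopathic effect.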

Human respirovirus 1 = experiment: Antiviral activity against Human parainfluenza virus 1 infected in human Hep2 cells assessed as reduction in virus induced cytopathic effect after 5 days by CCK-8 assay; format: functional, organism-based
[12] = Ratio of AUC (0 to 24 hrs) in lung to plasma of CD-1 mouse at 10 mg/kg, po administered via gavage by LC-MS/MS analysis; format: ADME, organism-based; settings: read-out: Ratio AUC
[13] = AUC (0 to 24 hrs) in CD-1 mouse at 50 mg/kg, po; format: ADME, organism-based; design: dose 50 mg/kg, time < 24 hr, route oral; settings: in vivo
Summary of the method: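 Single-dose PK in mouse at 5 mg/kg iv or 50 mg/kg po, as a solution in 5% DMSO, 40% PEG400 and 55% 0.9% sodium chloride. Plasma AUC was taken from the oral arm, with CL, Vss, iv T1/2 and F also derived.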

Enterovirus = experiment: Antiviral activity against Rhinovirus infected in human Hep2 cells assessed as reduction in virus induced cytopathic effect after 5 days by CCK-8 assay; format: functional, organism-based
[14] = Volume of distribution at steady state in Wistar-Han rat at 2 mg/kg, iv or 10 mg/kg, po administered as single dose via gavage and measured up to 24 hrs by LC/MS/MS analysis; format: ADME, organism-based; settings: in vivo, read-out: Vdss; summary of the method: as §4
[15] = Antiviral activity against Human respiratory syncytial virus B 821 clinical isolates infected in human Hep2 cells assessed as reduction in virus induced cytopathic effect in presence of 10% FBS after 5 days by CCK-8 assay; format: functional, cell-based; settings: human respiratory syncytial virus, 821, HEp-2, 120 h
Summary of the method: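 HEp-2 cells seeded at 6000/well and infected the next day at MOI 0.02, a dose that gives about 90% CPE by day 5. Serial compound dilutions were present throughout, in standard medium with 10% FBS. Viability was read by CCK-8 at day 5, and EC50 is the concentration that cuts CPE by 50%.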

[16] = AUC (0 to 24 hrs) in Beagle dog at 10 mg/kg, po; format: ADME, organism-based, Canis lupus familiaris; design: dose 10 mg/kg, time < 24 hr, route oral; settings: in vivo
Summary of the method: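 Single-dose PK. Dog received 1 mg/kg iv or 10 mg/kg po, and cynomolgus monkey received 2 mg/kg iv or 10 mg/kg po. Both were given as a solution in 12.5% captisol in water. Plasma AUC was taken from the oral arm, with CL, Vss, iv T1/2 and F also derived.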

[17] = tested on: Fusion glycoprotein F0 (Human respiratory syncytial virus A (strain A2)), P03420 [D486N]; experiment: Inhibition of Human respiratory syncytial virus Fusion protein D486N mutant expressed in Hep2 cells as reduction in virus induced cytopathic effect by CCK-8 assay; format: cell-based; summary of the method: as §6
[18] = Oral bioavailability in Sprague-Dawley rat at 10 mg/kg; format: ADME, organism-based; settings: in vivo; summary of the method: as §3
[19] = Half-life in Beagle dog at 1 mg/kg, iv; format: ADME, organism-based, Canis lupus familiaris; settings: in vivo; summary of the method: as §1
[20] = Plasma clearance in Wistar-Han rat at 2 mg/kg, iv or 10 mg/kg, po administered as single dose via gavage and measured up to 24 hrs by LC/MS/MS analysis; format: ADME, organism-based; summary of the method: as §4
[21] = Volume of distribution at steady state in Sprague-Dawley rat at 2 mg/kg, iv or 10 mg/kg, po; format: ADME, organism-based; settings: in vivo, read-out: Vdss; summary of the method: as §3
[22] = Oral bioavailability in Beagle dog at 10 mg/kg; format: ADME, organism-based, Canis lupus familiaris; settings: in vivo; summary of the method: as §1
Human respirovirus 3 = experiment: Antiviral activity against Human parainfluenza virus 3 infected in human Hep2 cells assessed as reduction in virus induced cytopathic effect after 5 days by CCK-8 assay; format: functional, organism-based
Influenza A virus = experiment: Antiviral activity against Influenza A virus H1N1 infected in human Hep2 cells assessed as reduction in virus induced cytopathic effect after 5 days by CCK-8 assay; format: functional; settings: H1N1, HEp-2, 120 h
[23] = Volume of distribution at steady state in cynomolgus monkey at 2 mg/kg, iv or 10 mg/kg, po; format: ADME, organism-based, Macaca fascicularis; settings: in vivo, read-out: Vdss; summary of the method: as §5
[24] = Cmax in CD-1 mouse plasma at 10 mg/kg/day, po administered via gavage and measured up to 24 hrs by LC/MS/MS analysis; format: ADME, organism-based; design: dose 10 mg/kg/day, route oral
[25] = Clearance in Beagle dog at 1 mg/kg, iv or 10 mg/kg, po; format: ADME, organism-based, Canis lupus familiaris; settings: in vivo; summary of the method: as §1

Cc1ccc2nc(N3CCS(=O)(=O)c4ccccc4C3)nc(NCC3(N)COC3)c2c1 [ZIRESOVIR]
half-life [1]: 3.31 h
Cmax [2]: 22.7 µg/mL
Vd [3]: 6.7 L/kg
half-life [4]: 0.4 h
clearance [5]: 3.48 L/h/kg
bioavailability [6]: 66%
Activity [7]: inactive
half-life [8]: 1.2 h
Vd [9]: 6.3 L/kg
half-life [10]: 1 h
EC90 [11]: 10 µM
Activity (Human respirovirus 1): inactive
Kp [12]: 8.6
AUC(0-t) at 24 h [13]: 1.97 µg·h/mL
Activity (Enterovirus): inactive
Vd [14]: 3.9 L/kg
EC50 [15]: 0.003 µM
EC90 [15]: 0.008 µM
AUC(0-t) at 24 h [16]: 1.17 µg·h/mL
EC90 [17]: > 10 µM
bioavailability [18]: 32%
half-life [19]: 2.8 h
clearance [20]: 3.48 L/h/kg
Vd [21]: 3.9 L/kg
bioavailability [22]: 26%
Activity (Human respirovirus 3): inactive
EC90 (Influenza A virus): > 100 µM
Vd [23]: 1.9 L/kg
Cmax [24]: 5.09 µg/mL
clearance [25]: 2.16 L/h/kg
